Calls of active or inactive are those of the source. No cut-off for these calls is given here.
Key:
[1] = Cytotoxicity against CHO cells assessed as cell viability after 24 hrs by MTT assay; type: cell-based, Cricetulus griseus; conditions: chinese hamster
How it was run: (§1)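 Cells were kept in RPMI with 10% FBS. 5×10^3 cells/well were settled 24 h, then exposed to compound from DMSO (final <0.5%): CHO for 24 h, HepG2 for 72 h, in duplicate. Wells were checked for precipitate. MTT was added for 2 h at 37 °C, formazan dissolved in DMSO, and A570 read (630 nm reference). Viability is % of untreated cells; CC50 from non-linear regression, mean of three experiments.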

[2] = test system: Plasmodium berghei; test: Antiplasmodial activity against chloroquine-sensitive Plasmodium berghei NK65 infected in Swiss mouse assessed as reduction in parasitemia at 2.5 mg/kg, ip bid administered for 4 days measured on day 4 by Giemsa staining relative to control; type: functional; parameters: scale not given: the % may be the effect or the level left; conditions: route intraperitoneal
How it was run: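 Male Swiss mice (20 ± 2 g) were infected on day 0 with 10^7 parasitized cells in 0.9% saline. Groups of 5 were dosed ip at 2.5 mg/kg twice a day from day 0 to day 3.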

[3] = test system: Plasmodium yoelii; test: Antiplasmodial activity against liver stage of Plasmodium yoelii 17X NL sporozoites infected in human HepG2 cells expressing CD81 after 48 hrs by DAPI staining-based immunofluorescence analysis; type: functional, organism-based; conditions: HepG2, 48 h
How it was run: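 HepG2/CD81 cells were grown in D-MEM with 10% FBS. 25×10^3 cells/well went on collagen-coated wells; after 24 h they received compound and 5000 P. yoelii sporozoites together, then were spun 900 × g for 10 min at 4 °C. Treatment was renewed at 3 h and 24 h. At 48 h cells were methanol-fixed, stained with anti-HSP70 immunofluorescence, and parasites counted by microscopy. IC50 is 50% fewer parasites than in 0.5% DMSO controls.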

[4] = Cytotoxicity against human HepG2 cells expressing CD81 assessed as cell viability after 72 hrs by CellTiter-glo assay; type: cell-based
[5] = Inhibition of hemozoin polymerization after 24 hrs by spectroscopic analysis; type: functional
How it was run: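 Hemozoin (4 mM solution in 0.1 M NaOH) was mixed with compound at drug:heme ratios of 1:1 to 8:1, in triplicate. Acetic acid was added to pH 3, and samples were incubated 24 h at 37 °C. Soluble, DMSO-soluble and pellet fractions were separated by centrifugation. Each fraction was quantified at A405 against a hemozoin standard curve. IC50 is 50% decrease in polymerization.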

[6] = (§2) Cytotoxicity against human HepG2 cells assessed as cell viability after 72 hrs by MTT assay; type: cell-based; conditions: HepG2 cells; how it was run: as §1
[7] = test system: Plasmodium falciparum; test: Antiplasmodial activity against chloroquine-sensitive Plasmodium falciparum 3D7 infected in human erythrocytes assessed as parasite growth inhibition after 72 hrs by SYBR Green I dye-based fluorescence assay; type: functional, organism-based
How it was run: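 Parasites grown in A+ human erythrocytes (2.5% haematocrit) in RPMI 1640 with 25 mM HEPES, 25 mM NaHCO3 and 10% A+ serum, at 37 °C under 6% CO2/14% O2/80% N2. Rings were sorbitol-synchronized. Compounds in DMSO (<0.5% final) were incubated 72 h at 2% haematocrit and 1% parasitaemia. SYBR Green lysis read at ex 497/em 520 nm; duplicates; IC50 from three independent experiments.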

[8] = test system: Plasmodium falciparum; test: Antiplasmodial activity against multi-drug resistant Plasmodium falciparum K1 infected in human erythrocytes assessed as parasite growth inhibition after 72 hrs by SYBR Green I dye-based fluorescence assay; type: functional, organism-based; conditions: read-out: IC50
[9] = Selectivity index, ratio of CC50 for human HepG2 cells to IC50 for chloroquine-sensitive Plasmodium falciparum 3D7 infected in human erythrocytes; type: functional
How it was run: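 SI = HepG2 CC50 (72 h MTT) / P. falciparum IC50. […] Cultures were exposed 72 h at 37 °C to compound (DMSO final <0.5%), in duplicate. Growth was read by SYBR Green I lysis fluorescence (ex 497, em 520 nm), from three independent experiments.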

[10] = test system: Plasmodium falciparum; test: Antiplasmodial activity against multi-drug resistant erythrocytic stage of Plasmodium falciparum K1 isolated from synchronized culture assessed as reduction in parasitemia at 5 X IC50 measured for 8 hrs by spectrophotometric analysis relative to control; type: functional; parameters: scale not given: the % may be the effect or the level left
How it was run: (§3)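 K1 cultures were synchronized to an 8-h window with 5% D-sorbitol and held in 24-well plates at 0.8% parasitemia and 4% hematocrit. They received 8-h compound pulses (DMSO <0.5%) at successive points of the cycle, then three washes and culture to the ring stage of the next cycle. Fluorescence read at 497/520 nm; % growth inhibition versus DMSO control; chloroquine as positive control.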

[11] = test system: Plasmodium falciparum; test: Antiplasmodial activity against multi-drug resistant erythrocytic stage of Plasmodium falciparum K1 isolated from synchronized culture assessed as reduction in parasitemia at 5 X IC50 measured for 32 hrs by spectrophotometric analysis relative to control; type: functional; parameters: scale not given: the % may be the effect or the level left; how it was run: as §3
[12] = Cytotoxicity against human HepG2 cells expressing CD81 assessed as cell viability after 72 hrs by MTT assay; type: cell-based
[13] = Selectivity index, ratio of CC50 for human HepG2 cells expressing CD81 to IC50 for liver stage of Plasmodium yoelii 17X NL sporozoites infected in human HepG2 cells expressing CD81; type: functional
[14] = Selectivity index, ratio of CC50 for human HepG2 cells to IC50 for multi-drug resistant Plasmodium falciparum K1 infected in human erythrocytes
[15] = test system: Plasmodium falciparum; test: Antiplasmodial activity against multi-drug resistant Plasmodium falciparum K1 infected in human erythrocytes assessed as depolarization of mitochondrial membrane at IC50 after 20 mins by flow cytometric analysis; type: functional, organism-based
[16] = test system: HepG2; test: as §2; type: cell-based; conditions: hepg2, 72 h, 72 h, read-out: CC50; how it was run: as §1
[17] = test system: Leishmania donovani; test: Antileishmanial activity against promastigote stage of Leishmania donovani assessed as parasite growth inhibition after 72 hrs by MTT assay; type: functional, organism-based
How it was run: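 L. donovani promastigotes were grown at 27 °C in Schneider's medium with 10% FBS. 1×10^6 log-phase cells/well were exposed to compound from DMSO (final <0.5% v/v) for 72 h at 27 °C, in duplicate. MTT was then added for 6 h, formazan dissolved in DMSO, and A570 read (630 nm reference). IC50 came from non-linear regression, mean of three independent experiments.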

[18] = test system: Toxoplasma gondii; test: Antitoxoplasmic activity against tachyzoite stage of Toxoplasma gondii PRU transfected with beta galactosidase infected in HFF assessed as parasite growth inhibition after 96 hrs by colorimetric microtiter assay; type: functional
How it was run: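 Confluent HFF monolayers (1×10^4 seeded) were infected with 2×10^3 PRU-β-Gal tachyzoites for 3 h. Compounds from DMSO (final <0.5%) were then added in triplicate for 96 h at 37 °C. CPRG was added at 500 µM final for 24 h more, then A570 read (630 nm reference). IC50 came from non-linear regression, mean of three experiments.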

[19] = test system: Salmonella typhimurium; test: Mutagenicity in Salmonella typhimurium TA97A at 2.5 mM after 1 hr by Ames test in absence of S9 fraction; type: toxicity, organism-based; conditions: salmonella enterica subsp. enterica serovar typhimurium, 2500 µM
How it was run: (§4)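 Tester strains were grown overnight in nutrient broth. 0.1 mL culture was incubated 1 h at 37 °C with shaking with compound (2.5–25 mM DMSO solutions), with or without 4% S9 mix. Top agar was added and the mix plated on Vogel-Bonner agar. Revertants were counted after 48 h at 37 °C in the dark. A twofold rise over spontaneous revertants counts as mutagenic.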

[20] = test system: Salmonella typhimurium; test: Mutagenicity in Salmonella typhimurium TA100 at 2.5 mM after 1 hr by Ames test in absence of S9 fraction; type: toxicity, organism-based; conditions: salmonella enterica subsp. enterica serovar typhimurium, 2500 µM; how it was run: as §4
[21] = test system: Salmonella typhimurium; test: Mutagenicity in Salmonella typhimurium TA97A at 2.5 mM after 1 hr by Ames test in presence of S9 fraction; type: toxicity, organism-based; conditions: salmonella enterica subsp. enterica serovar typhimurium, s9, 1 h, 2500 µM
How it was run: (§5)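 Tester strains were grown overnight in nutrient broth. Top agar was added and the mix plated on Vogel-Bonner agar. Revertants were counted after 48 h at 37 °C in the dark. A twofold rise over spontaneous revertants counts as mutagenic.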

[22] = test system: Salmonella typhimurium; test: Mutagenicity in Salmonella typhimurium TA100 at 2.5 mM after 1 hr by Ames test in presence of S9 fraction; type: toxicity, organism-based; conditions: salmonella enterica subsp. enterica serovar typhimurium, s9, 1 h, 2500 µM; how it was run: as §5
[23] = Genotoxicity in DNA (unknown origin) incubated for 24 hrs in dark condition by methyl green displacement assay
How it was run: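 DNA-methyl green (4 mg in 20 mL 0.05 M Tris-HCl pH 7.5 with 7.5 mmol/L MgSO4) was shaken 24 h at 37 °C. It was then added to compound from DMSO (final <0.5%). A630 was read, and read again after 24 h at room temperature in the dark. DC50 is the concentration displacing 50% of methyl green.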

[24] = Inhibition of Plasmodium falciparum DHFR after 48 hrs
How it was run: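 Recombinant S. cerevisiae whose own DHFR is replaced by the P. falciparum DHFR domain was used. 1×10^4 cells were grown in YEPD with compound from DMSO (final <0.5%) at 30 °C for 48 h, in duplicate. Growth was read as A660. IC50 (50% growth inhibition) came from non-linear regression.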

[25] = test system: Plasmodium falciparum; test: Antiplasmodial activity against multi-drug resistant Plasmodium falciparum K1 infected in human erythrocytes assessed as parasite growth inhibition after 72 hrs by SYBR Green I dye-based fluorescence assay in presence of ascorbic acid; type: functional, organism-based; conditions: K1, 72 h
How it was run: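 Same SYBR Green I 72 h growth assay on the K1 strain (2% haematocrit, 1% parasitaemia, 37 °C, 6% CO2/14% O2/80% N2, DMSO <0.5%), with 800 µM ascorbic acid in the medium as radical trap. Duplicates; artesunate as positive control; IC50 derived.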

[26] = test system: Plasmodium falciparum; test: Antiplasmodial activity against multi-drug resistant Plasmodium falciparum K1 after 72 hrs by SYBR Green I dye-based fluorescence assay; conditions: K1, 72 h

CCN(CC)CCCC(C)Nc1ccnc2cc(Cl)ccc12 (centres undefined) [CHLOROQUINE]
CC50 at 24 h [1]: 155 µM | Activity [2]: 85% | IC50 [3]: 1.65 µM | CC50 at 72 h [4]: 1.6 µM | IC50 [5]: 1460 µM

Cc1ccc(-c2cc3nc(NC(C)(C)C)[nH]c(=O)c3s2)cc1.Cl
CC50 at 72 h [6]: 24 µM | IC50 [7]: 0.035 µM | IC50 [8]: 0.045 µM | Ratio CC50/IC50 [9]: 686 | Activity [2]: 45% | Activity [10]: 41% | Activity [11]: 30% | IC50 [3]: 0.035 µM | CC50 at 72 h [12]: > 143 µM | Ratio CC50/IC50 [13]: >4086 | Ratio CC50/IC50 [14]: 533

Cc1ccc(-c2cc3nc(NC(C)C)[nH]c(=O)c3s2)cc1
Activity [15]: inactive

CC(C)(C)Nc1nc2cc(-c3ccc(Cl)cc3)sc2c(=O)[nH]1
CC50 [16]: 15 µM | IC50 [7]: 0.344 µM | IC50 [8]: 0.8 µM | Ratio CC50/IC50 [9]: 44 | IC50 [17]: > 10 µM | IC50 [18]: > 10 µM | Activity [19]: Non-toxic | Activity [20]: Non-toxic | Activity [21]: Non-toxic | Activity [22]: Non-toxic | DC50 [23]: > 25000 µM | IC50 [5]: > 25000 µM | IC50 [24]: > 250 µM | IC50 [25]: 0.8 µM | Ratio CC50/IC50 [14]: 19

Cc1ccc(-c2cc3nc(NC(C)(C)C)[nH]c(=O)c3s2)cc1
CC50 [16]: 25.6 µM | CC50 at 24 h [1]: 27.5 µM | IC50 [7]: 0.14 µM | IC50 [8]: 0.2 µM | Ratio CC50/IC50 [9]: 183 | IC50 [17]: > 10 µM | IC50 [18]: > 10 µM | Activity [19]: Non-toxic | Activity [20]: Non-toxic | Activity [21]: Non-toxic | Activity [22]: Non-toxic | DC50 [23]: > 25000 µM | IC50 [5]: 21600 µM | IC50 [24]: > 500 µM | IC50 [25]: 0.2 µM | Ratio CC50/IC50 [14]: 128

CN(C)c1nc2cc(-n3cnc4cc(-c5ccc(Cl)cc5)sc4c3=O)ccc2n1CCCN1CCCC1
IC50 [26]: < 10 µM

Reference: ChEMBL document CHEMBL3414541, “Discovery of new thienopyrimidinone derivatives displaying antimalarial properties toward both erythrocytic and hepatic stages of Plasmodium” (Eur J Med Chem, 2015)
